≈ marks a conversion by molar mass, not a printed value.
What was measured:
Type in all cases: functional
[1] = tested on: Bacteroides nordii; test: Antimicrobial activity against Bacteroides nordii assessed as resistant isolates by agar dilution method
Procedure, shortened: (§1)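 CLSI agar dilution on enriched brucella agar (5% lysed defibrinated sheep blood, 1 μg/ml vitamin K1), plates made on test day. Log-phase inocula adjusted to 0.5 McFarland; about 10^5 CFU/spot by Steers replicator. Incubated anaerobically at 37°C for 48 h. MIC was the lowest concentration giving a marked change in growth versus the drug-free control plate. Resistance rates used CLSI anaerobe breakpoints. Controls were B. fragilis ATCC 25285 and B. thetaiotaomicron ATCC 29741.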

[2] = tested on: Parabacteroides merdae; test: Antimicrobial activity against Bacteroides merdae assessed as resistant isolates by agar dilution method; procedure, shortened: as §1
[3] = tested on: Bacteroides thetaiotaomicron; test: Antimicrobial activity against Bacteroides thetaiotaomicron by agar dilution method
Procedure, shortened: (§2)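 CLSI agar dilution on enriched brucella agar (5% lysed defibrinated sheep blood, 1 μg/ml vitamin K1), with drug plates made on the test day. Log-phase cells were adjusted to 0.5 McFarland, and about 10^5 CFU/spot was delivered by Steers replicator. Plates were incubated anaerobically at 37°C for 48 h. MIC was the lowest concentration giving a marked growth change versus the control plate. Controls were B. fragilis ATCC 25285 and B. thetaiotaomicron ATCC 29741.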

[4] = tested on: Parabacteroides merdae; test: Antimicrobial activity against Bacteroides merdae by agar dilution method; procedure, shortened: as §2
[5] = tested on: Bacteroides fragilis; test: Antimicrobial activity against Bacteroides fragilis assessed as resistant isolates by agar dilution method; procedure, shortened: as §1
[6] = tested on: Cutibacterium acnes; test: Antimicrobial activity against Propionibacterium acnes by agar dilution method
Procedure, shortened: (§3)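 Log-phase isolates were adjusted to 0.5 McFarland, and about 10^5 CFU/spot was delivered by Steers replicator. Plates were incubated anaerobically at 37°C for 48 h. MIC was the lowest concentration giving a marked growth change versus the control plate. Eubacterium lentum ATCC 43055 was the QC strain, with repeats when out of range.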

[7] = tested on: Phocaeicola vulgatus; test: Antimicrobial activity against Bacteroides vulgatus assessed as resistant isolates by agar dilution method; procedure, shortened: as §1
[8] = tested on: Parabacteroides distasonis; test: Antimicrobial activity against Bacteroides distasonis assessed as resistant isolates by agar dilution method; procedure, shortened: as §1
[9] = tested on: Parvimonas micra; test: Antimicrobial activity against Micromonas micros by agar dilution method
Procedure, shortened: (§4)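 Gram-positive anaerobes were tested by CLSI agar dilution on brucella agar enriched with 5% lysed defibrinated sheep blood and 1 μg/ml vitamin K1. Inoculum was log-phase growth at 0.5 McFarland, about 10^5 CFU/spot by replicator. Incubation was anaerobic, 37°C, 48 h. MIC was the lowest concentration with a marked growth change versus the drug-free plate. Eubacterium lentum ATCC 43055 was the control, and tests were repeated if it fell outside the CLSI range.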

[10] = tested on: Bacteroides fragilis; test: Antimicrobial activity against Bacteroides fragilis by agar dilution method; procedure, shortened: as §2
[11] = tested on: Peptoniphilus asaccharolyticus; test: Antimicrobial activity against Peptoniphilus asaccharolyticus assessed as resistant isolates by agar dilution method; settings: pooled result: one value given for 4 cell lines, strains, targets or settings
Procedure, shortened: (§5)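 Agar dilution following CLSI on brucella agar with 5% lysed defibrinated sheep blood and 1 μg/ml vitamin K1, plates made on test day. Log-phase cells at 0.5 McFarland, about 10^5 CFU/spot by Steers replicator, 48 h anaerobic at 37°C. MIC read as the lowest concentration causing a marked growth change versus control. Resistance counted by CLSI anaerobe breakpoints. Eubacterium lentum ATCC 43055 served as control.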

[12] = tested on: Bacteroides uniformis; test: Antimicrobial activity against Bacteroides uniformis by agar dilution method; procedure, shortened: as §2
[13] = tested on: [Clostridium] innocuum; test: Antimicrobial activity against Clostridium innocuum assessed as resistant isolates by agar dilution method; settings: pooled result: one value given for 4 cell lines, strains, targets or settings
[14] = tested on: Finegoldia magna; test: Antimicrobial activity against Finegoldia magna assessed as resistant isolates by agar dilution method; procedure, shortened: as §5
[15] = tested on: Peptostreptococcus sp.; test: Antimicrobial activity against Peptostreptococcus sp. by agar dilution method; procedure, shortened: as §3
[16] = tested on: Bacteroides ovatus; test: Antimicrobial activity against Bacteroides ovatus by agar dilution method; procedure, shortened: as §2
[17] = tested on: Finegoldia magna; test: Antimicrobial activity against Finegoldia magna by agar dilution method; procedure, shortened: as §4
[18] = tested on: Anaerococcus prevotii; test: Antimicrobial activity against Anaerococcus prevotii by agar dilution method; procedure, shortened: as §4
[19] = tested on: Propionibacterium; test: Antimicrobial activity against Propionibacterium sp. assessed as resistant isolates by agar dilution method; procedure, shortened: as §5
[20] = tested on: Phocaeicola vulgatus; test: Antimicrobial activity against Bacteroides vulgatus by agar dilution method; procedure, shortened: as §2
[21] = tested on: Bacteroides eggerthii; test: Antimicrobial activity against Bacteroides eggerthii assessed as resistant isolates by agar dilution method; procedure, shortened: as §1
[22] = tested on: Clostridium subterminale; test: Antimicrobial activity against Clostridium subterminale by agar dilution method
[23] = tested on: Bacteroides ovatus; test: Antimicrobial activity against Bacteroides ovatus assessed as resistant isolates by agar dilution method; procedure, shortened: as §1
[24] = tested on: Bacteroides caccae; test: Antimicrobial activity against Bacteroides caccae by agar dilution method; procedure, shortened: as §2
[25] = tested on: Clostridioides difficile; test: Antimicrobial activity against Clostridium difficile by agar dilution method
[26] = tested on: Cutibacterium acnes; test: Antimicrobial activity against Propionibacterium acnes assessed as resistant isolates by agar dilution method; procedure, shortened: as §5
[27] = tested on: [Clostridium] innocuum; test: Antimicrobial activity against Clostridium innocuum by agar dilution method
[28] = tested on: Bacteroides caccae; test: Antimicrobial activity against Bacteroides caccae assessed as resistant isolates by agar dilution method; procedure, shortened: as §1
[29] = tested on: Clostridium perfringens; test: Antimicrobial activity against Clostridium perfringens by agar dilution method
[30] = tested on: Bacteroides thetaiotaomicron; test: Antimicrobial activity against Bacteroides thetaiotaomicron assessed as resistant isolates by agar dilution method; procedure, shortened: as §1
[31] = tested on: Propionibacterium; test: Antimicrobial activity against Propionibacterium sp. by agar dilution method; procedure, shortened: as §3
[32] = tested on: Bacteroides uniformis; test: Antimicrobial activity against Bacteroides uniformis assessed as resistant isolates by agar dilution method; procedure, shortened: as §1
[33] = tested on: Bacteroides nordii; test: Antimicrobial activity against Bacteroides nordii by agar dilution method; procedure, shortened: as §2
[34] = tested on: Peptoniphilus asaccharolyticus; test: Antimicrobial activity against Peptoniphilus asaccharolyticus by agar dilution method; procedure, shortened: as §4
[35] = tested on: Clostridium paraputrificum; test: Antimicrobial activity against Clostridium paraputrificum by agar dilution method
[36] = tested on: Clostridium tertium; test: Antimicrobial activity against Clostridium tertium by agar dilution method
[37] = tested on: Parabacteroides distasonis; test: Antimicrobial activity against Bacteroides distasonis by agar dilution method; procedure, shortened: as §2
[38] = tested on: Bacteroides eggerthii; test: Antimicrobial activity against Bacteroides eggerthii by agar dilution method; procedure, shortened: as §2

## C[C@@H](O)[C@H]1C(=O)N2C(C(=O)O)=C(S[C@@H]3CN[C@H](C(=O)N(C)C)C3)[C@H](C)[C@H]12 [MEROPENEM]
[1]
  Activity: 0%
[2]
  Activity: 0%
[3]
  MIC50: 0.5 µg/mL (≈ 1.3 µM)
  MIC90: 2 µg/mL (≈ 5.22 µM)
[4]
  MIC50: 0.25 µg/mL (≈ 0.652 µM)
  MIC90: 1 µg/mL (≈ 2.61 µM)
[5]
  Activity: 1.5%
[6]
  MIC: 0.06 µg/mL (≈ 0.156 µM)
  MIC50: 0.06 µg/mL (≈ 0.156 µM)
  MIC90: 0.06 µg/mL (≈ 0.156 µM)
[7]
  Activity: 0%
[8]
  Activity: 0%
[9]
  MIC50: 0.125 µg/mL (≈ 0.326 µM)
  MIC90: 0.5 µg/mL (≈ 1.3 µM)
[10]
  MIC50: 0.25 µg/mL (≈ 0.652 µM)
  MIC90: 1 µg/mL (≈ 2.61 µM)
[11]
  Activity: 0%
[12]
  MIC50: 0.25 µg/mL (≈ 0.652 µM)
  MIC90: 0.5 µg/mL (≈ 1.3 µM)
[13]
  Activity: 0%
[14]
  Activity: 0%
[15]
  MIC50: 0.125 µg/mL (≈ 0.326 µM)
  MIC90: 0.5 µg/mL (≈ 1.3 µM)
[16]
  MIC50: 0.5 µg/mL (≈ 1.3 µM)
  MIC90: 2 µg/mL (≈ 5.22 µM)
[17]
  MIC50: 0.125 µg/mL (≈ 0.326 µM)
  MIC90: 0.125 µg/mL (≈ 0.326 µM)
[18]
  MIC50: 0.125 µg/mL (≈ 0.326 µM)
  MIC90: 0.5 µg/mL (≈ 1.3 µM)
[19]
  Activity: 0%
[20]
  MIC50: 0.5 µg/mL (≈ 1.3 µM)
  MIC90: 2 µg/mL (≈ 5.22 µM)
[21]
  Activity: 0%
[22]
  MIC50: 2 µg/mL (≈ 5.22 µM)
  MIC90: 2 µg/mL (≈ 5.22 µM)
[23]
  Activity: 0%
[24]
  MIC50: 0.25 µg/mL (≈ 0.652 µM)
  MIC90: 2 µg/mL (≈ 5.22 µM)
[25]
  MIC: 1 µg/mL (≈ 2.61 µM)
[26]
  Activity: 0%
[27]
  MIC50: 2 µg/mL (≈ 5.22 µM)
  MIC90: 2 µg/mL (≈ 5.22 µM)
[28]
  Activity: 0%
[29]
  MIC: 0.06 µg/mL (≈ 0.156 µM)
  MIC50: 0.06 µg/mL (≈ 0.156 µM)
  MIC90: 0.125 µg/mL (≈ 0.326 µM)
[30]
  Activity: 0%
[31]
  MIC: 0.06 µg/mL (≈ 0.156 µM)
  MIC50: 0.06 µg/mL (≈ 0.156 µM)
  MIC90: 0.25 µg/mL (≈ 0.652 µM)
[32]
  Activity: 0%
[33]
  MIC50: 0.25 µg/mL (≈ 0.652 µM)
  MIC90: 1 µg/mL (≈ 2.61 µM)
[34]
  MIC50: 0.125 µg/mL (≈ 0.326 µM)
  MIC90: 0.5 µg/mL (≈ 1.3 µM)
[35]
  MIC50: 2 µg/mL (≈ 5.22 µM)
  MIC90: 2 µg/mL (≈ 5.22 µM)
[36]
  MIC50: 2 µg/mL (≈ 5.22 µM)
  MIC90: 2 µg/mL (≈ 5.22 µM)
[37]
  MIC50: 1 µg/mL (≈ 2.61 µM)
  MIC90: 2 µg/mL (≈ 5.22 µM)
[38]
  MIC50: 0.25 µg/mL (≈ 0.652 µM)
  MIC90: 1 µg/mL (≈ 2.61 µM)

## C[C@@H](O)[C@H]1C(=O)N2C(C(=O)O)=C(SCCNC=N)C[C@H]12 [IMIPENEM ANHYDROUS]
[1]
  Activity: 0%
[2]
  Activity: 0%
[3]
  MIC50: 1 µg/mL (≈ 3.34 µM)
  MIC90: 2 µg/mL (≈ 6.68 µM)
[4]
  MIC50: 0.5 µg/mL (≈ 1.67 µM)
  MIC90: 1 µg/mL (≈ 3.34 µM)
[5]
  Activity: 1%
[6]
  MIC: 0.06 µg/mL (≈ 0.2 µM)
  MIC50: 0.06 µg/mL (≈ 0.2 µM)
  MIC90: 0.06 µg/mL (≈ 0.2 µM)
[7]
  Activity: 0%
[8]
  Activity: 0%
[9]
  MIC50: 0.125 µg/mL (≈ 0.418 µM)
  MIC90: 0.5 µg/mL (≈ 1.67 µM)
[10]
  MIC50: 0.5 µg/mL (≈ 1.67 µM)
  MIC90: 1 µg/mL (≈ 3.34 µM)
[11]
  Activity: 0%
[12]
  MIC50: 1 µg/mL (≈ 3.34 µM)
  MIC90: 1 µg/mL (≈ 3.34 µM)
[13]
  Activity: 16.7%
[14]
  Activity: 0%
[15]
  MIC50: 0.125 µg/mL (≈ 0.418 µM)
  MIC90: 0.5 µg/mL (≈ 1.67 µM)
[16]
  MIC50: 0.5 µg/mL (≈ 1.67 µM)
  MIC90: 2 µg/mL (≈ 6.68 µM)
[17]
  MIC50: 0.25 µg/mL (≈ 0.835 µM)
  MIC90: 0.25 µg/mL (≈ 0.835 µM)
[18]
  MIC50: 0.125 µg/mL (≈ 0.418 µM)
  MIC90: 0.5 µg/mL (≈ 1.67 µM)
[19]
  Activity: 0%
[20]
  MIC50: 1 µg/mL (≈ 3.34 µM)
  MIC90: 2 µg/mL (≈ 6.68 µM)
[21]
  Activity: 0%
[22]
  MIC50: 2 µg/mL (≈ 6.68 µM)
  MIC90: 2 µg/mL (≈ 6.68 µM)
[23]
  Activity: 0%
[24]
  MIC50: 0.5 µg/mL (≈ 1.67 µM)
  MIC90: 2 µg/mL (≈ 6.68 µM)
[25]
  MIC: 2 µg/mL (≈ 6.68 µM)
[26]
  Activity: 0%
[27]
  MIC50: 2 µg/mL (≈ 6.68 µM)
  MIC90: 2 µg/mL (≈ 6.68 µM)
[28]
  Activity: 0%
[29]
  MIC50: 0.5 µg/mL (≈ 1.67 µM)
  MIC90: 0.5 µg/mL (≈ 1.67 µM)
[30]
  Activity: 0%
[31]
  MIC: 0.06 µg/mL (≈ 0.2 µM)
  MIC50: 0.06 µg/mL (≈ 0.2 µM)
  MIC90: 0.25 µg/mL (≈ 0.835 µM)
[32]
  Activity: 0%
[33]
  MIC50: 0.5 µg/mL (≈ 1.67 µM)
  MIC90: 1 µg/mL (≈ 3.34 µM)
[34]
  MIC50: 0.125 µg/mL (≈ 0.418 µM)
  MIC90: 0.5 µg/mL (≈ 1.67 µM)
[35]
  MIC50: 2 µg/mL (≈ 6.68 µM)
  MIC90: 2 µg/mL (≈ 6.68 µM)
[36]
  MIC50: 2 µg/mL (≈ 6.68 µM)
  MIC90: 2 µg/mL (≈ 6.68 µM)
[37]
  MIC50: 0.25 µg/mL (≈ 0.835 µM)
  MIC90: 2 µg/mL (≈ 6.68 µM)
[38]
  MIC50: 0.5 µg/mL (≈ 1.67 µM)
  MIC90: 1 µg/mL (≈ 3.34 µM)
